# Active and inactive are the calls of the source. The rule behind the calls is not given here.
# Assays:
# [1] = target: Receptor tyrosine-protein kinase erbB-2 (Homo sapiens) (UniProt P04626); assay: Inhibition of human recombinant GST-tagged HER2 (catalytic domain 676 to end residues) autophosphorylation expressed in baculovirus infected Sf9 cells using poly( Glu, Tyr) 4:1 as substrate at 10 uM incubated for 60 mins by ELISA relative to control
# How it was run: (§1)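 Wells coated with poly-Glu,Tyr (4:1), 20 µg/well overnight at 4 °C, then blocked with 5% BSA. GST-HER2 added at 200 ng/mL final in HEPES/NaCl/NaVO₄/BSA buffer. Reaction started with ATP spanning Km plus 10 mM MnCl₂ final, run 60 min at 37 °C, stopped with EDTA. Phosphotyrosine detected with HRP anti-pTyr and ABTS at 405 nm; triplicate.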
# [2] = target: Receptor tyrosine-protein kinase erbB-2 (Homo sapiens) (UniProt P04626); assay: Inhibition of human recombinant GST-tagged HER2 (catalytic domain 676 to end residues) autophosphorylation expressed in baculovirus infected Sf9 cells using poly( Glu, Tyr) 4:1 as substrate at 1 uM incubated for 60 mins by ELISA relative to control; how it was run: as §1
# [3] = target: Receptor tyrosine-protein kinase erbB-2 (Homo sapiens) (UniProt P04626); assay: Inhibition of HER2 autophosphorylation in human HCC1954 cells overexpressing HER2 at 0.02 to 2 uM incubated for 1 hr by Western blot analysis; format: cell-based
# How it was run: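 HCC-1954 cells at 60-70% confluence exposed to 0.02 and 2 μM compound for 1 h, then lysed in RIPA with protease inhibitors. About 10 µg protein separated by SDS-PAGE and blotted to PVDF. Phospho- and total HER2 antibodies at 1:1000, HRP secondaries, ECL read-out; β-actin used for normalization.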
# A549 [4] = assay: Antiproliferative activity against human A549 cells overexpressing EGFR assessed as reduction in cell viability at 1 to 60 uM incubated for 72 hrs by MTT assay; format: functional, cell-based
# HCC1954 [5] = assay: Antiproliferative activity against human HCC1954 cells overexpressing HER2 assessed as reduction in cell viability at 1 to 60 uM incubated for 72 hrs by MTT assay; format: functional, cell-based
# [6] = target: Epidermal growth factor receptor (Homo sapiens) (UniProt P00533); assay: Inhibition of EGFR autophosphorylation in human A549 cells overexpressing EGFR at 1 to 10 uM treated with compound for 10 mins prior to EGF stimulation for 10 mins by Western blot analysis; format: cell-based
# How it was run: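 A549 cells grown to 60-70% confluence, then serum-starved 24 h. Exposed to compound for 10 min, then stimulated with 100 ng/mL EGF for 10 min at 37 °C and lysed in RIPA with protease inhibitors. About 10 µg protein run on SDS-PAGE, blotted to PVDF. Phospho- and total EGFR probed at 1:1000, HRP secondaries, ECL detection; β-actin for normalization.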
# A549 [7] = assay: Antiproliferative activity against human A549 cells overexpressing EGFR assessed as reduction in cell viability incubated for 72 hrs by MTT assay; format: functional, cell-based; details: A549, 72 h
# How it was run: (§2)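 Cells seeded at 5×10^3/well in complete medium (DMEM or RPMI, 10% FBS) and left 24 h at 37 °C, 5% CO2. Compounds added at 0.5–150 μM for 72 h. MTT (0.3 mg/mL in PBS) applied for 3 h, formazan dissolved in DMSO, OD read at 570 nm against 650 nm reference. IC50 from four-parameter logistic fit; three experiments in triplicate.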
# NCI-H1975 = assay: Antiproliferative activity against human NCI-H1975 cells assessed as reduction in cell viability incubated for 72 hrs by MTT assay; format: functional, cell-based; details: NCI-H1975, 72 h; how it was run: as §2
# HCC1954 [8] = assay: Antiproliferative activity against human HCC1954 cells overexpressing HER2 assessed as reduction in cell viability incubated for 72 hrs by MTT assay; format: functional, cell-based; details: HCC1954, 72 h; how it was run: as §2
# MCF7 = assay: Antiproliferative activity against human MCF7 cells assessed as reduction in cell viability incubated for 72 hrs by MTT assay; format: functional, cell-based; details: MCF7, 72 h; how it was run: as §2
# [9] = Drug uptake in human A549 cells overexpressing EGFR at 1 uM measured after 48 hrs by LC-MS/MS analysis; format: ADME, cell-based; details: a549, 48 h
# How it was run: (§3)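 A549 cells plated at 1.5×10^5 cells/well and exposed to 1 µM compound for 1, 4, 8, 24 and 48 h. Cells washed twice with ice-cold PBS, then lysed. Intracellular amount measured by LC-MS/MS against standard curves with a stable internal standard.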
# [10] = Cmax in C57BL/6N mouse at 34 micromol/kg, po measured upto 24 hrs by LC-MS/MS analysis; format: ADME, organism-based; parameters: route oral; details: in vivo, 34 µmol/kg
# How it was run: (§4)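 Male C57BL/6N mice, 10-12 weeks old, n = 5 per group, fasted overnight, single oral gavage dose in 0.5% carboxymethyl cellulose: 0.1% Tween 80 in water. Serial tail bleeds of 10 μL at 0.25, 0.5, 1, 2, 4, 6, 8 and 24 h into 0.1 M citric acid pH 4.5, stored at -80 °C. Samples processed by protein precipitation and evaporation, then quantified in blood by LC-MS/MS.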
# [11] = Tmax in C57BL/6N mouse at 34 micromol/kg, po measured upto 24 hrs by LC-MS/MS analysis; format: ADME, organism-based; details: in vivo, 34 µmol/kg; how it was run: as §4
# [12] = AUC (0 to 24 hrs) in C57BL/6N mouse at 34 micromol/kg, po measured upto 24 hrs by LC-MS/MS analysis; format: ADME, organism-based; parameters: time < 24 hr, route oral; details: in vivo, 34 µmol/kg; how it was run: as §4
# A549 [13] = assay: Antitumor activity against human A549 cells overexpressing EGFR xenografted in NOD/SCID mouse assessed as tumor volume at 86 micromol/kg, po administered once daily for 27 days measured at day 27 at 2 hrs after last administered dose (reference value: 1869 +/- 134 mm3); format: functional
# How it was run: (§5)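 NOD/SCID mice (n=4 per group, 2 male, 2 female) injected in each flank with 5×10⁶ A549 cells in DMEM, 10% FBS. Daily oral dosing started at about 150–160 mm³ tumors; vehicle 0.5% carboxymethyl cellulose: 0.1% Tween 80 in water. Caliper measurements every three days, V = π×D×d²/6. Body weight and signs of discomfort monitored. Study ended day 27, 2 h post last dose.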
# [14] = Toxicity in NOD/SCID mouse xenografted with human A549 cells overexpressing EGFR assessed as changes in body weight at 86 micromol/kg, po administered once daily for 27 days; format: organism-based; details: in vivo, 648 h; how it was run: as §5
# [15] = Drug concentration in NOD/SCID mouse blood xenografted with human A549 cells overexpressing EGFR at 86 micromol/kg, po administered once daily for 27 days and measured at day 27 at 2 hrs after last administered dose by LC-MS/MS analysis; format: ADME, organism-based; details: 86 µmol/kg, read-out: Ct
# How it was run: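 A549 xenografts in NOD/SCID mice dosed orally once daily for 27 days, vehicle 0.5% carboxymethyl cellulose: 0.1% Tween 80 in water. Blood collected 2 h after the final dose on day 27, with animals euthanized under isoflurane. Drug level quantified by LC-MS/MS.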
# [16] = Drug uptake in human A549 cells overexpressing EGFR at 1 uM measured after 24 hrs by LC-MS/MS analysis; format: ADME, cell-based; details: a549, 24 h; how it was run: as §3
# [17] = AUC (1 to 48 hrs) in human A549 cells overexpressing EGFR at 1 uM measured per 0.1 million cells by LC-MS/MS analysis; details: a549, 48 h
# Chain of Epidermal growth factor receptor (Homo sapiens) (P00533 whole entry): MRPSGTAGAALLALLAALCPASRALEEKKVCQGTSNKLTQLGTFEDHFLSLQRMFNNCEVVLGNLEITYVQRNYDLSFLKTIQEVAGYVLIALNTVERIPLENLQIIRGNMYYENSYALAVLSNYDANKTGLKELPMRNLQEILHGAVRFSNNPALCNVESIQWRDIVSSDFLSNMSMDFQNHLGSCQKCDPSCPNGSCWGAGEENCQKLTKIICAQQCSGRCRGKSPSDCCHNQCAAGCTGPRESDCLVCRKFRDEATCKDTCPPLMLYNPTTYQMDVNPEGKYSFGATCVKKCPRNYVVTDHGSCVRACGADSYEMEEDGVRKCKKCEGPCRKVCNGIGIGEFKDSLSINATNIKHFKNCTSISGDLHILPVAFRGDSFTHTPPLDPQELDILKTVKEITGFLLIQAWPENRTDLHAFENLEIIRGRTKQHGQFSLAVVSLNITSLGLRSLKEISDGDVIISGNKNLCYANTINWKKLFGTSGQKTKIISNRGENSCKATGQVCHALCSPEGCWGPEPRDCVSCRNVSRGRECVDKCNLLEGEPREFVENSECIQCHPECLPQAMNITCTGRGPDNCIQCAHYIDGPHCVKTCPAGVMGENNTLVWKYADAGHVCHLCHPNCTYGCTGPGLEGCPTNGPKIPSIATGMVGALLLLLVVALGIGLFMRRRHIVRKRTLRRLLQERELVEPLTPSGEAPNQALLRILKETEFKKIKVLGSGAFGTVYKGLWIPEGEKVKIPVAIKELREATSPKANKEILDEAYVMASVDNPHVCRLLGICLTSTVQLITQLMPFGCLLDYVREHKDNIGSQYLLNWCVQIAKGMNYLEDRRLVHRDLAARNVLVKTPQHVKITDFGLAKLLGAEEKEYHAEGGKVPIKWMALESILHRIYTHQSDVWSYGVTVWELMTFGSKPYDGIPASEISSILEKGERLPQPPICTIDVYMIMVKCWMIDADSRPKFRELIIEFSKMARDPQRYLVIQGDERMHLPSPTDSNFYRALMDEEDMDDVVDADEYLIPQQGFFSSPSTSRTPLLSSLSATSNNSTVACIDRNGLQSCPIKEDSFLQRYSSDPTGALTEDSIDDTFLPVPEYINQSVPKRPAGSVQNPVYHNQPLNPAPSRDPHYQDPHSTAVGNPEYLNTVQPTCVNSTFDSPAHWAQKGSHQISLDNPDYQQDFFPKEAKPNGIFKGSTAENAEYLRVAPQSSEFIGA
# Chain of Receptor tyrosine-protein kinase erbB-2 (Homo sapiens) (P04626 whole entry, the tested form may be a part): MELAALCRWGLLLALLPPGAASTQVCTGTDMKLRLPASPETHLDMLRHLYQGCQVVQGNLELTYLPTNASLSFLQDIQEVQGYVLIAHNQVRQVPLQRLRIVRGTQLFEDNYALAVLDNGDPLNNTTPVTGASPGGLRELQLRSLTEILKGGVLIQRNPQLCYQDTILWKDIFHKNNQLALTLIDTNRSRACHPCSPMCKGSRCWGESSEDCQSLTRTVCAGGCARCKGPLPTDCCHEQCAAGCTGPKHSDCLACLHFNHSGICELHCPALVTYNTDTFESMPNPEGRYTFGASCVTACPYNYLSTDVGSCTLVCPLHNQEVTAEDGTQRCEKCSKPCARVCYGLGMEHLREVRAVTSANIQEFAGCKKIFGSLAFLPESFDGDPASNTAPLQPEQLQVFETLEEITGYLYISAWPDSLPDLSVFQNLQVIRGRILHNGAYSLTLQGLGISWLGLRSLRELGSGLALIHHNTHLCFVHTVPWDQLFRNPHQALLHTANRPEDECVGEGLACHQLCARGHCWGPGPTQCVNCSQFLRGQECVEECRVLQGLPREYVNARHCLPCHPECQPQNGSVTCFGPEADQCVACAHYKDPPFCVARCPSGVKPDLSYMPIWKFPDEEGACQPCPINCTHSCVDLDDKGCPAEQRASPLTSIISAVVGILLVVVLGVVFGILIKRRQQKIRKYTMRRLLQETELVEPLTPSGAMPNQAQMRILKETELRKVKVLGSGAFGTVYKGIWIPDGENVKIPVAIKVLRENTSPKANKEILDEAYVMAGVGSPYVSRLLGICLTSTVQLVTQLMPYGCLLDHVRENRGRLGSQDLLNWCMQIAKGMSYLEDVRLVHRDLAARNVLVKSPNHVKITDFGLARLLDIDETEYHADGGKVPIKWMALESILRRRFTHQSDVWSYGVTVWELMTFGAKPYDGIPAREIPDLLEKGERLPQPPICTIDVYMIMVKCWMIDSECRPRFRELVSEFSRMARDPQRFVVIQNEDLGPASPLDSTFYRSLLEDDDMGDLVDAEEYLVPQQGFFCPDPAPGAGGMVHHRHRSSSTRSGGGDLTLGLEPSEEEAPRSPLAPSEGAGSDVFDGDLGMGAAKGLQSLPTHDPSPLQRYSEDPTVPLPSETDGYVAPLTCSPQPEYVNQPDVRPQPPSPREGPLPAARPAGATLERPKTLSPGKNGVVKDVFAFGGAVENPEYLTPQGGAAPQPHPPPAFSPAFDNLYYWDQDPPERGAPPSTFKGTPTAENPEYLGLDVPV
SMILES,inhibition [1] [%],inhibition [2] [%],inhibition [3],inhibition [6],IC50 (A549 [7]) [µM],IC50 (NCI-H1975) [µM],IC50 (HCC1954 [8]) [µM],IC50 (MCF7) [µM],Drug uptake [9],Cmax [10] [µM],Tmax [11] [h],AUC(0-t) at 24 h [12] [nM·h],concentration at 2 h [15] [µM],Drug uptake [16],AUC [17] [nmol/100.000 cells x h],inhibition (A549 [4]),inhibition (HCC1954 [5]),Activity (A549 [13]) [mm3],Activity [14]
Fc1cccc(COc2ccc(Nc3ncc(F)c4[nH]c(-c5ccco5)nc34)cc2Cl)c1,79,10,,,,,,,,,,,,,,,,,
Fc1cccc(COc2ccc(Nc3ncnc4[nH]c(-c5ccco5)nc34)cc2Cl)c1,86,51,Active,,,,,,,,,,,,,Active,Active,,
Fc1cccc(COc2ccc(Nc3ccnc4[nH]c(-c5ccco5)nc34)cc2Cl)c1,58,24,,Active,3,10,9,126,"0.04 nmol/100,000 cells",0.3,2,2100,0.64,Active,1.5,Active,Active,1311,Non-Toxic
Fc1cccc(COc2ccc(Nc3nccc4[nH]c(-c5ccco5)nc34)cc2Cl)c1,86,82,,,,,,,,,,,,,,inactive,inactive,,

# The next lines start with results.
inhibition [1] [%],inhibition [2] [%],inhibition [3],inhibition [6],IC50 (A549 [7]) [µM],IC50 (NCI-H1975) [µM],IC50 (HCC1954 [8]) [µM],IC50 (MCF7) [µM],Drug uptake [9],Cmax [10] [µM],Tmax [11] [h],AUC(0-t) at 24 h [12] [nM·h],concentration at 2 h [15] [µM],Drug uptake [16],AUC [17] [nmol/100.000 cells x h],SMILES,inhibition (A549 [4]),inhibition (HCC1954 [5]),Activity (A549 [13]) [mm3],Activity [14]
13,0,Active,,,,,,,,,,,,,CS(=O)(=O)CCNCc1ccc(-c2nc3c(Nc4ccc(OCc5cccc(F)c5)c(Cl)c4)ncc(F)c3[nH]2)o1,,,,
97,86,Active,,11,9,5,95,"0.02 nmol/100,000 cells",1.47,2,6700,2.81,,1.06,CS(=O)(=O)CCNCc1ccc(-c2ccc3ncnc(Nc4ccc(OCc5cccc(F)c5)c(Cl)c4)c3c2)o1 [LAPATINIB],,,1338,
32,28,,Active,33,30,14,105,"0.01 nmol/100,000 cells",0.07,2,870,,,0.35,CS(=O)(=O)CCNCc1ccc(-c2nc3c(Nc4ccc(OCc5cccc(F)c5)c(Cl)c4)ncnc3[nH]2)o1,Active,Active,,
46,33,Active,Active,,,,,,,,,,,,CS(=O)(=O)CCNCc1ccc(-c2nc3c(Nc4ccc(OCc5cccc(F)c5)c(Cl)c4)ccnc3[nH]2)o1,inactive,inactive,,
34,25,Active,Active,,,,,,,,,,,,CS(=O)(=O)CCNCc1ccc(-c2nc3c(Nc4ccc(OCc5cccc(F)c5)c(Cl)c4)nccc3[nH]2)o1,,,,

# Source: ChEMBL document CHEMBL4350987, “Design, synthesis and biological evaluation of novel substituted purine isosters as EGFR kinase inhibitors, with promising pharmacokinetic profile and in vivo efficacy” (Eur J Med Chem, 2019)
